Measurements collected from several papers.
PDE4D: 3',5'-cyclic-AMP phosphodiesterase 4D (PDE4D, Homo sapiens, UniProt Q08499)
MTNR1B: Melatonin receptor type 1B (MTNR1B, Homo sapiens, UniProt P49286)

O=C(O)c1ccccc1O
inhibition (PDE4D; enzyme activity, inhibitor, radiometric; 50 µM): 3.34%

COc1ncccc1-c1cnn2ccc(N3CCN(C(=O)OC(C)C)CC3)nc12
remaining binding (Mitogen-activated protein kinase 7 (MAPK7, Homo sapiens, UniProt Q13164); binding, competition with immobilised ligand; 1 µM): 100%

Nc1ncc(-c2nc(N3CCOCC3)nc(N3CCOCC3)n2)c(C(F)F)n1
remaining binding (Non-receptor tyrosine-protein kinase TNK1 (TNK1, Homo sapiens, UniProt Q13470); binding, competition with immobilised ligand; 10 µM): 83%

CC1(C)[C@@H](O)CC[C@]2(C)[C@H]3C(=O)C=C4[C@@H]5C[C@@](C)(C(=O)O)CC[C@]5(C)CC[C@@]4(C)[C@]3(C)CC[C@@H]12
inhibition (PDE4D; enzyme activity, inhibitor, radiometric; 50 µM): 42.4%

CCN(CC)CCCC[C@H](NC(=O)[C@H](CC(C)C)NC(=O)[C@H](C)NC(=O)[C@H](Cc1ccccc1)NC(=O)c1ccc(C(C)(C)C)cc1)C(=O)N[C@@H](CO)C(=O)OC
remaining binding (Prostaglandin E2 receptor EP4 subtype (PTGER4, Homo sapiens, UniProt P35408); ligand displacement, radioligand; 10 µM): 95.2%

c1ccc(C(NCCNC(c2ccccc2)c2ccccc2)c2ccccc2)cc1
inhibition (Phospholipase A2, major isoenzyme (PLA2G1B, Sus scrofa, UniProt P00592); cell-free assay, inhibitor; 10 µM): 4%

CC[C@H](C)[C@@H]1NC(=O)[C@@H]2CSSC[C@H](NC(=O)[C@@H](NC(=O)CN)[C@@H](C)O)C(=O)N[C@@H](CC(N)=O)C(=O)N[C@@H]([C@@H](C)O)C(=O)N3CCC[C@H]3C(=O)NCC(=O)N[C@H]3CSSC[C@H](NC(=O)[C@H](CCSC)NC(=O)[C@H](CC(C)C)NC(=O)[C@H](CCCNC(=N)N)NC(=O)CNC(=O)CNC(=O)[C@H](CC(=O)O)NC1=O)C(=O)NCC(=O)N[C@@H](CCC(=O)O)C(=O)N[C@@H]([C@@H](C)O)C(=O)N[C@H](C(=O)N[C@H](C(=O)NCC(=O)O)C(C)C)CSSC[C@H](NC(=O)[C@H]([C@@H](C)O)NC3=O)C(=O)N[C@@H](CO)C(=O)N[C@@H](Cc1c[nH]c3ccccc13)C(=O)N1CCC[C@H]1C(=O)N[C@@H](C(C)C)C(=O)N2
kon (Prothrombin (F2, Homo sapiens, UniProt P00734); binding, SPR): 1000 to 10000 M⁻¹ s⁻¹

COc1ccc2cccc(C(CO)CNC(=O)CF)c2c1 (stereo not drawn)
Emax (MTNR1B; β-arrestin recruitment, agonist; MT2; 90 min): 101%

COc1cc(O)ccc1/C=C/C(=O)c1ccc(O)cc1
inhibition (PDE4D; enzyme activity, inhibitor, radiometric; 5 µM): -1.92%

COc1ccc2[nH]cc(CCNC(=O)CI)c2c1
Emax (MTNR1B; GTPγS binding, agonist, radiometric; cell membranes): 123%

O=C(O)CC(O)(CC(=O)O)C(=O)O
inhibition (PDE4D; enzyme activity, inhibitor, radiometric; 5 µM): 16.6%

Cc1nn(C)cc1-c1nc2c(N3CCN(Cc4ccc(Cl)cc4)CC3)c(Cl)cnc2[nH]1
remaining binding (Calcium/calmodulin-dependent protein kinase type 1G (CAMK1G, Homo sapiens, UniProt Q96NX5); binding, competition with immobilised ligand; 1 µM): 100%
